# Published values gathered from unrelated publications.
# Compare with care: the assays were run in different laboratories.
SMILES,target or system,test,test system,setting,measurement,value
O=c1c(-c2ccc(O)cc2)coc2c([C@@H]3O[C@H](CO)[C@@H](O)[C@H](O)[C@H]3O)c(O)ccc12,,,Caco-2,"100 µg/mL, 2 h",Papp B→A,5.66 ×10⁻⁶ cm/s
N#Cc1ccc(C[C@H](Nc2ncc(-c3ccc(F)cc3)o2)C(=O)N2CCc3ccccc32)cc1,,,aqueous buffer,"2 h, pH 7.4, 37 °C",kinetic solubility,1.8 µM
COc1cc(/C=C/c2cc(/C=C/c3ccc(O)c(OC)c3)n(-c3ccc(Cl)cc3Cl)n2)ccc1O,WRL68,"cell growth or viability, MTT",,48 h,CC50,> 99 µM
O=c1c(O[C@@H]2O[C@H](CO)[C@H](O)[C@H](O)[C@H]2O)c(-c2ccc(O)c(O)c2)oc2cc(O)cc(O)c12,,,Caco-2,100 µg/mL,Papp A→B,0.383 ×10⁻⁶ cm/s
CCN1CCN(Cc2ccc(Nc3nc4ccc(Oc5ccnc(NC(=O)C6CCN(C)CC6)c5)cc4n3C)cc2C(F)(F)F)CC1,,,,,pKa,8.8
Cc1cc(C)c(CNC(=O)c2cc(Cl)c3c(c2C)O[C@@](C)([C@H]2CC[C@H](N(C)C)CC2)O3)c(=O)[nH]1,,,Caco-2,10 µM,Papp B→A,20.4 ×10⁻⁶ cm/s
NC/C(=C\F)COc1cccc(Cn2c(=S)[nH]c(=O)c3[nH]cnc32)c1,"ATP-dependent translocase ABCB1 (ABCB1, Homo sapiens, UniProt P08183)","transporter efflux, inhibitor",,30 µM,inhibition,< 50%
COc1cc(C2Oc3cc([C@H]4Oc5cc(O)cc(O)c5C(=O)[C@@H]4O)ccc3OC2CO)ccc1O (some centres unmarked),,,Caco-2,"100 µg/mL, 2 h",Papp B→A,17.2 ×10⁻⁶ cm/s
COc1ccc(-c2nn(-c3ccccc3)cc2C=NNc2cn[nH]c(=O)c2Cl)cc1,Jurkat,"cell growth or viability, imaging",,,CC50,> 40 µM
COc1cc(/C=C/C(=O)/C=C/c2ccc(O)c(OC)c2)ccc1O,WRL68,"cell growth or viability, MTT",,"3.2 µg/mL, 48 h",viability,11.5%
CC[C@H](C)[C@H](NC(=O)[C@H](CCC(=O)O)NC(=O)[C@H](CCC(=O)O)NC(=O)[C@@H]1CCCN1C(=O)[C@H](CO)NC(=O)[C@H](C)NC(=O)[C@H](CC(=O)O)NC(=O)[C@H](CCC(=O)O)NC(=O)[C@H](CCC(=O)O)NC(=O)[C@@H]1CCCN1C(=O)[C@H](CCCCNC(=O)COCCOCCNC(=O)COCCOCCNC(=O)CC[C@H](NC(=O)CCCCCCCCCCCCCCCCC(=O)O)C(=O)O)NC(=O)[C@H](C)NC(=O)[C@@H]1CCCN1C(=O)[C@H](C)NC(=O)CC(C)C)C(=O)N[C@@H](CCC(N)=O)C(=O)N[C@@H](CCCNC(=N)N)C(=O)N[C@@H](Cc1ccc(O)cc1)C(=O)N[C@@H](Cc1ccc(O)cc1)C(=O)N[C@H](C(=O)N[C@@H](CO)C(=O)N[C@@H](CC(C)C)C(=O)N[C@@H](CCCNC(=N)N)C(=O)N[C@@H](Cc1c[nH]cn1)C(=O)N[C@@H](Cc1ccc(O)cc1)C(=O)N[C@@H](Cc1ccc(O)cc1)C(=O)N[C@@H](CC(N)=O)C(=O)N[C@@H](Cc1c[nH]c2ccccc12)C(=O)N[C@@H](CC(C)C)C(=O)N[C@H](C(=O)N[C@@H](CCCNC(=N)N)C(=O)N[C@@H](CCC(N)=O)C(=O)N[C@@H](CCCNC(=N)N)C(=O)N[C@@H](Cc1ccc(O)cc1)C(N)=O)[C@@H](C)O)C(C)C,,,"male beagle dog, plasma","subcutaneous, 5 nmol/kg",Tmax,32 h
